Tests used:
[1] = molecular target: GTPase HRas (Homo sapiens) (UniProt P01112); assay: Inhibitory [3H]GDP concentration against cellular p21 Ha-ras
In short: (§1)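 Filter-binding competition: GDP-bound Ha-ras p21 (1 μM; 1 μg) with [3H]GDP (3 μM per footnote, 2 μM in methods) plus analogue over a concentration range, in 50 mM Tris-HCl pH 7.5, 10 mM DTT, 0.5 mM MgCl2, 100 mM NH4Cl, 5 mM EDTA, 45 min, 37 °C. Quenched with cold Mg2+, filtered through nitrocellulose, counted. Krel = [3H]GDP concentration/analogue concentration at 50% inhibition.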

[2] = molecular target: GTPase HRas (Homo sapiens) (UniProt P01112); assay: Inhibitory [3H]GDP concentration against oncogenic Ha-ras protein (p21 Leu-61); in short: as §1

GTPase HRas (Homo sapiens), sequence (P01112 whole entry, looked up): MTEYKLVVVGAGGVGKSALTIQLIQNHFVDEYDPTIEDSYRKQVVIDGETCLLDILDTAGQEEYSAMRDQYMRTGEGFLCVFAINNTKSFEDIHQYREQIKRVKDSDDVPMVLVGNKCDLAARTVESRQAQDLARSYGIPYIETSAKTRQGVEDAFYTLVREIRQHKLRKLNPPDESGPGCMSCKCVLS

Row | K rel [1] | K rel [2] | SMILES
1 | 0.08 | 0.05 | Nc1nc(O)c2ccn(C3O[C@@H](COP(=O)(O)OP(=O)(O)OP(=O)(O)O)[C@H](O)[C@@H]3O)c2n1 (stereo not given in full)
2 | 0.28 | 0.18 | Nc1nc2c(ncn2[C@H]2CC[C@@H](COP(=O)(O)OP(=O)(O)OP(=O)(O)O)O2)c(=O)[nH]1
3 | 0.11 | 0.09 | O=P(O)(O)OP(=O)(O)OP(=O)(O)OC[C@@H]1OC(n2cnc3c(O)ncnc32)[C@@H](O)[C@H]1O (stereo not given in full)
4 | 0.04 | 0.05 | O=P(O)(O)OP(=O)(O)OP(=O)(O)OC[C@@H]1OC(n2cnc3c(O)nc(Br)nc32)[C@@H](O)[C@H]1O (stereo not given in full)
5 | 3.3 | 6 | CCCCc1ccc(Nc2nc(O)c3ncn(C4O[C@@H](COP(=O)(O)OP(=O)(O)OP(=O)(O)O)[C@H](O)[C@@H]4O)c3n2)cc1 (stereo not given in full)
6 | 1.14 | 1.34 | Cc1ccc(Nc2nc(O)c3ncn(C4O[C@@H](COP(=O)(O)OP(=O)(O)OP(=O)(O)O)[C@H](O)[C@@H]4O)c3n2)cc1 (stereo not given in full)
7 | 1.77 | 2.38 | O=P(O)(O)OP(=O)(O)OP(=O)(O)OC[C@@H]1OC(n2cnc3c(O)nc(Nc4ccc(F)cc4)nc32)[C@@H](O)[C@H]1O (stereo not given in full)
8 | 0.59 | 0.68 | CCCCNc1nc(O)c2ncn(C3O[C@@H](COP(=O)(O)OP(=O)(O)OP(=O)(O)O)[C@H](O)[C@@H]3O)c2n1 (stereo not given in full)
9 | 0.0012 | 0.0011 | Nc1nc2c(ncn2COCCOP(=O)(O)OP(=O)(O)OP(=O)(O)O)c(=O)[nH]1
10 | 1.19 | 1.1 | O=P(O)(O)OP(=O)(O)OP(=O)(O)OC[C@@H]1OC(n2cnc3c(O)nc(NCCCCc4ccccc4)nc32)[C@@H](O)[C@H]1O (stereo not given in full)
11 | 0.85 | 0.85 | Nc1nc(O)c2ncn(C3OC(COP(=O)(O)OP(=O)(O)OP(=O)(O)O)CC3O)c2n1 (stereo not given)
12 | 1.1 | 1.2 | Nc1nc(O)c2ncn([C@H]3O[C@@H](COP(=O)(O)OP(=O)(O)OP(=O)(O)O)[C@H](O)[C@@H]3O)c2n1
13 | 0.0014 | 0.0018 | Nc1nc(O)c2ncn(COC(CO)COP(=O)(O)OP(=O)(O)OP(=O)(O)O)c2n1 (stereo not given)
14 | 2.28 | 2.1 | O=P(O)(O)OP(=O)(O)OP(=O)(O)OC[C@@H]1OC(n2cnc3c(O)nc(Nc4ccc(Br)cc4)nc32)[C@@H](O)[C@H]1O (stereo not given in full)
15 | 0.0024 | 0.002 | CN1CN(C2O[C@@H](COP(=O)(O)OP(=O)(O)OP(=O)(O)O)[C@H](O)[C@@H]2O)c2nc(N)nc(O)c21 (stereo not given in full)

— ChEMBL document CHEMBL1125847, “Interaction of GTP derivatives with cellular and oncogenic ras-p21 proteins” (J Med Chem, 1991)
